Screens from PubChem.
BB579 growth dn – reduces growth of yeast BB579 in restrictive medium. AID 804. 140,000 compounds, 0.51% hits. S. cerevisiae BB579 growth, OD615, 48 h. inhibition, % at 10 µM;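 active = inhibition above a set limit, 3 SD over the mean compound inhibition, cut at about 44% in these data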
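Assay system: S. cerevisiae DeaD strain BB579 yeast. Medium: CSMM-D restrictive synthetic medium containing dextrose (glucose). Times: 4 h cell preincubation, 48 h compound exposure, 30 °C humidified. Signal: OD615 turbidity measurement. Benchmarks: positive control amphotericin B 10 µg/mL.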
DAT uptake mod – changed human dopamine transporter uptake under cocaine IC80; LLC-PK1 hDAT cells, [14C]-dopamine uptake with cocaine IC80; actives deviate in either direction; B-score at 10 µM; 110,000 compounds, 1.3% hits;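 active = Z score or B-score, a plate-position-corrected score, falls beyond the plate's 99.7% confidence bounds, in either direction; inactive = both scores lie inside the 99.7% bounds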;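 note: scored against the spread of the other compound wells on the same plate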
Target sequence (Q01959 whole entry, looked up): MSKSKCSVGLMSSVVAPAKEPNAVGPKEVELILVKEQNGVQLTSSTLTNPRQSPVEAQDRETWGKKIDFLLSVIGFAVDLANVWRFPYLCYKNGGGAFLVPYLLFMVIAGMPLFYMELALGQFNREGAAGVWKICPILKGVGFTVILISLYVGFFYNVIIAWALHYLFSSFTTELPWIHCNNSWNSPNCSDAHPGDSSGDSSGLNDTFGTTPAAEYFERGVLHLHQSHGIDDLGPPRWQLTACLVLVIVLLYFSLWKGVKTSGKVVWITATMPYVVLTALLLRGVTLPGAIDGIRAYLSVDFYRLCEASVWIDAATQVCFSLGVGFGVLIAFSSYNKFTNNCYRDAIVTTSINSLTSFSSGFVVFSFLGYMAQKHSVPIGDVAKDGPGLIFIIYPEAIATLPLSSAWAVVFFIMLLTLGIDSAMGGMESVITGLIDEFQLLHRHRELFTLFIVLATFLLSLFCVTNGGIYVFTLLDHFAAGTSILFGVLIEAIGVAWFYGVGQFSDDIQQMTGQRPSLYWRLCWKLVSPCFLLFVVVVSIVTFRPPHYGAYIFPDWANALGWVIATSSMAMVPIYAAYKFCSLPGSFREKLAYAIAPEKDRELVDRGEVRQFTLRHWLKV
Yeast lifespan up – yeast lifespan extension. S. cerevisiae growth with nicotinamide, OD615; deaD strain in restrictive glucose medium. inhibition of the nicotinamide effect, % at 10 µM. 130,000 compounds, 0.68% hits. AID 775;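 active = inhibition above a set limit, placed 3 SD over the median of all compounds, cut at about 26% in these data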;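 note: 0% = nicotinamide-treated wells and 100% = cells grown without nicotinamide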
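Assay system: engineered S. cerevisiae DeaD replicative-lifespan strain, galactose-grown log-phase cells; Buffer or medium: CSMM-D glucose medium, restrictive; Probe or stimulus: nicotinamide 1.5 mM; Compound: single dose 10 µM compound, 0.25% DMSO; Schedule: 4 h preincubation then 48 h treatment at 30 °C; Technique: OD615 measurement.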
WT yeast gro inh – growth inhibition of WT yeast, mitochondrial fusion screen. mitochondrial fusion phenotypic screen, WT strain. inhibition, % at 10 µM. 190,000 compounds, 2.1% hits; in the data active = inhibition above about 58%; tested in S. cerevisiae
RAM inhibit – inhibitors of the yeast RAM network; S. cerevisiae dse1pr::URA3 reporter, 5-FOA growth OD615, 2 d; analog-sensitive cbk1-as2 kinase mutant strain; inhibition, % at 50 µM; 190,000 compounds, 1.8% hits;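 active = inhibition above a set limit, 3 SD over mean compound inhibition, cut at about 8.4% in these data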;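 note: 0% = DMSO-only wells with no growth and 100% = 10 µM 1-NA-PP1 full growth; inhibition rescues growth on 5-FOA so higher OD means more RAM inhibition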
Measles CPE – protection of cells from measles virus; Measles virus-infected cells, CPE protection, absorbance; protection (pct of control), % at 4 µM; 140,000 compounds, 1.5% hits; AID 841; in the data active = protection mostly above about 24%, no sharp cut-off; inactive = mostly below about 26%
Active calls of the source: *. The list is not random: actives were taken first. Their share in the collection is about 6.1%.

Results for CCCN1CCN(C(=O)c2cccc3c2C(=O)N(CCOC)C3)CC1 ?
BB579 growth dn: -34; DAT uptake mod: -0.64; Yeast lifespan up: -5; WT yeast gro inh: -11; RAM inhibit: 0; Measles CPE: 44*

Results for Cc1cc(Nc2cccc(Cl)c2)nc(NCc2ccccc2)n1 ?
BB579 growth dn: -15; Yeast lifespan up: -5; WT yeast gro inh: 97*; RAM inhibit: 8; Measles CPE: 20

Results for CSc1nc(NCC(C)C)nc(N2CCOCC2)n1 ?
BB579 growth dn: -45; DAT uptake mod: 0.097; Yeast lifespan up: -10; WT yeast gro inh: -46; RAM inhibit: 0; Measles CPE: 36*

How did S=c1[nH]c(-c2ccc(Cl)cc2)cs1 do in these assays?
WT yeast gro inh: 65*; RAM inhibit: 1

How did COc1ccc2nc(C)cc(N3CC(C)OC(C)C3)c2c1 (stereo unspecified) do in these assays?
BB579 growth dn: -49; DAT uptake mod: 0.086; Yeast lifespan up: -4; WT yeast gro inh: 3; RAM inhibit: 0; Measles CPE: 27*

What do the screens show for `COc1ccc(CNc2nc3ccccc3n2C)c(OC)c1`?
WT yeast gro inh: -2; RAM inhibit: 0

What do the screens show for `CCN(CC)S(=O)(=O)c1cc(NC(=O)COC(=O)CCC(=O)c2ccc(F)cc2)ccc1C`?
BB579 growth dn: -37; Yeast lifespan up: 1; WT yeast gro inh: 1; RAM inhibit: 9.5*; Measles CPE: 5

What do the screens show for `C=CCn1c2ccccc2c2nnc(SCCCn3c(=O)[nH]c4ccccc43)nc21`?
BB579 growth dn: -34; DAT uptake mod: 3.7*; Yeast lifespan up: -16; WT yeast gro inh: -4; RAM inhibit: 6; Measles CPE: 9

Results for Clc1ccc(/C=N/N2CCN(Cc3ccccc3Cl)CC2)cc1 ?
WT yeast gro inh: 66*; RAM inhibit: 1

How did NS(=O)(=O)c1ccc(CCNC(=O)/C=C/c2ccc([N+](=O)[O-])cc2)cc1 do in these assays?
WT yeast gro inh: 10; RAM inhibit: 6

Results for Clc1ccc(CO/N=C2\CCCc3nonc32)cc1 ?
BB579 growth dn: -60; Yeast lifespan up: -3; WT yeast gro inh: 12; RAM inhibit: 1; Measles CPE: 3

Results for COc1cccc(NC(=S)N(CCc2c(C)[nH]c3ccccc23)Cc2cccs2)c1 ?
BB579 growth dn: -27; Yeast lifespan up: -2; WT yeast gro inh: 34; RAM inhibit: 2; Measles CPE: 4

What do the screens show for `Cc1csc(SCC(=O)NC23CC4CC(CC(C4)C2)C3)n1`?
BB579 growth dn: -59; DAT uptake mod: 0.94; Yeast lifespan up: 39*; WT yeast gro inh: 3; RAM inhibit: 0; Measles CPE: 14

Results for O=C1c2ccccc2S(=O)(=O)c2cc(C(=O)N3CCC(N4CCCC4)CC3)ccc21 ?
DAT uptake mod: -0.19

How did O=P(O)(O)CCP(=O)(c1ccccc1)c1ccccc1 do in these assays?
BB579 growth dn: -47; DAT uptake mod: -2.5*; Yeast lifespan up: -15; WT yeast gro inh: 10; RAM inhibit: 0; Measles CPE: 18

Results for O=C(Cn1cc(C(=O)c2ccco2)c2ccccc21)NC1CC1 ?
WT yeast gro inh: 14; RAM inhibit: 1

What do the screens show for `Cc1ccc(NN2C(=O)C=C(c3ccc(Cl)cc3)C2=O)cc1`?
BB579 growth dn: 47*; DAT uptake mod: -0.6; Yeast lifespan up: -6; WT yeast gro inh: 63; RAM inhibit: 1; Measles CPE: 4

Results for O=C(Nc1ccc(OC(F)(F)F)cc1)c1[nH]ncc1[N+](=O)[O-] ?
WT yeast gro inh: 15; RAM inhibit: 1

Results for Brc1ccc(-c2csc(N/N=C/c3ccco3)n2)cc1 ?
WT yeast gro inh: 44; RAM inhibit: 1

Results for CCOC(=O)c1ccc(N2C(=O)CC(N3CCC(Nc4ccc(F)cc4)CC3)C2=O)cc1 (stereo unspecified) ?
BB579 growth dn: -37; DAT uptake mod: -0.29; Yeast lifespan up: -10; WT yeast gro inh: 1; RAM inhibit: 0; Measles CPE: 3

What do the screens show for `Fc1ccc(CNC(=S)Nc2cccc(C(F)(F)F)c2)cc1`?
BB579 growth dn: -30; Yeast lifespan up: -5; WT yeast gro inh: 58*; RAM inhibit: 3; Measles CPE: 5

What do the screens show for `Cc1ccc(-n2c3c(cc(C(=O)O)c2=O)C(=O)CC(C)(C)C3)cc1`?
BB579 growth dn: -29; DAT uptake mod: 0.37; Yeast lifespan up: -10; WT yeast gro inh: 0; RAM inhibit: 0; Measles CPE: 55*

How did Cc1cc(N=Cc2cc(Cl)ccc2O)no1 do in these assays?
BB579 growth dn: -24; DAT uptake mod: -0.45; Yeast lifespan up: 4; WT yeast gro inh: 58*; RAM inhibit: 0; Measles CPE: 9

Results for CCc1cc(C(=O)OC)c(NC(=O)CCCC(=O)O)s1 ?
BB579 growth dn: -27; DAT uptake mod: 0.92; Yeast lifespan up: -8; WT yeast gro inh: 6; RAM inhibit: 1; Measles CPE: 14

How did CCCCN=Cc1c(C)[nH]n(-c2ccccc2)c1=S do in these assays?
WT yeast gro inh: -13; RAM inhibit: -1

How did CCOC(=O)CNc1nc(C(C)(C)C)nc2c1nnn2Cc1ccccc1Cl do in these assays?
BB579 growth dn: -12; DAT uptake mod: 0.71; Yeast lifespan up: 2; WT yeast gro inh: 0; RAM inhibit: 10*; Measles CPE: 20

How did CCN(CC)c1nc(OCCNC(=O)Nc2ccccc2)nc(N(CC)CC)n1 do in these assays?
BB579 growth dn: -9; DAT uptake mod: 1.6; Yeast lifespan up: -12; WT yeast gro inh: 56; RAM inhibit: 2; Measles CPE: 18

Results for CC1=NN(C(=O)COc2ccccc2C)C(O)(c2ccc(Cl)cc2)C1 (stereo unspecified) ?
BB579 growth dn: 1; Yeast lifespan up: -6; WT yeast gro inh: -19; RAM inhibit: -1; Measles CPE: 6

What do the screens show for `CN(C[C@H](Cc1ccccc1)N(C[C@H](Cc1cccc2ccccc12)N(CCc1ccccc1)N=O)N=O)N=O`?
DAT uptake mod: -0.095

What do the screens show for `Cn1c(CC(=O)Nc2ccccc2)c(Sc2ccccc2)c2ccccc21`?
BB579 growth dn: -31; Yeast lifespan up: 2; WT yeast gro inh: 0; RAM inhibit: 3; Measles CPE: 4

How did CCOC(=O)c1c(C)n(C)c2ccc(OC)c(NC(=O)CN3CCN(Cc4ccccc4)CC3)c12 do in these assays?
BB579 growth dn: -45; Yeast lifespan up: -10; WT yeast gro inh: 7; RAM inhibit: 2; Measles CPE: 4

What do the screens show for `CC1CN(C(=O)Nc2ccc3snnc3c2)c2ccccc21` (stereo unspecified)?
BB579 growth dn: -32; DAT uptake mod: 2.6*; Yeast lifespan up: -12; WT yeast gro inh: 10; RAM inhibit: 1; Measles CPE: -2

How did CCO[C@@H]1OC(C(=O)N2CCN(Cc3ccccc3)CC2)=C[C@H](c2ccccc2)[C@H]1CCCO do in these assays?
DAT uptake mod: 1.3; WT yeast gro inh: -1; RAM inhibit: 1

Results for O=C(NCCc1c[nH]c2ccccc12)c1cccnc1 ?
BB579 growth dn: -21; DAT uptake mod: -0.8; Yeast lifespan up: -6; WT yeast gro inh: 8; RAM inhibit: -1; Measles CPE: 74*
